The list is not random: actives were taken first. Their share in the collection is about 2.5%.
MEKK3 PB1 HTS – modulators (inhibitors or enhancers) of MEK5 binding to human MEKK3 PB1 domain; actives 1.4% (n = 290,000); Q99759; bead-based flow cytometry, Alexa488-MEK5 binding to MEKK3; actives lie on both sides; 0 = blocked by unlabeled MEK5, 100 = vehicle; binding response (% of control), % at 10 µM;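 active means binding response more than 3 SD above or below the average of its plate-row segment, actives on both sides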;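 further: Alexa488 bead fluorescence after subtracting the streptavidin-only scavenger bead signal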
Rce1 inhib – blocks yeast Ras-converting enzyme; actives 0.27% (n = 290,000); Q03530; yeast membranes, quenched prenylated peptide cleavage fluorescence; AID 2563; calls only;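 active means fall in fluorescence gain of 50% or more versus controls, with final raw signal at or below 3038400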;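 further: plate controls were neutral control wells for no effect and wells lacking membranes for full effect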
Target sequence (Q03530 whole entry, looked up): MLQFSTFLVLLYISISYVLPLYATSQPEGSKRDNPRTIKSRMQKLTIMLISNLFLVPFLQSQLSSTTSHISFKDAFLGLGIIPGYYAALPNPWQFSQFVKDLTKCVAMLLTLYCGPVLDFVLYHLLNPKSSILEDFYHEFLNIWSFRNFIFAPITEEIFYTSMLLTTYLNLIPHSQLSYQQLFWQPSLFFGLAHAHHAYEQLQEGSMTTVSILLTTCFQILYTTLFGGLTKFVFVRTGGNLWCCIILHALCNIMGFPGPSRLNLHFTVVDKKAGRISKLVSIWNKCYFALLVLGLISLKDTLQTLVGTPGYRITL
T cell modulator – T cell immune modulation candidate | 2C CD8+ T cell-vesicle binding, flow cytometry; stronger effect = lower value | response (vesicle binding), % at 7 µM | actives 0.068% (n = 330,000) | AID 2052;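 active means response, share of CD8 T cells binding vesicles, and their 90th percentile fluorescence all below set limits, cut at about 80% in these data, passing the limit was not always enough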;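 further: values below 100% mean blocked vesicle binding to the CD8+ T cells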
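System: murine 2C transgenic CD8+ T lymphocytes; also added: QL9-loaded Drosophila micro-vesicles; times: binding 1.5 h at 37 °C; measured by: flow cytometry, PE anti-B7-1 (FL2) versus Alexa647 anti-CD8 (FL8), PFA-fixed; control set: Peptide-free naked vesicles (low) and QL9 vesicles with 0.7% DMSO vehicle (high)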
UCH37 inh – inhibitors of human deubiquitinating enzyme UCH37. Q9Y5K5. purified proteasome/UCH37, Ub-AMC cleavage fluorescence. inhibition, % (no concentration beside the values). actives 0.33% (n = 330,000);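 active means mean inhibition over replicate wells above about 20%, limit read from the data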;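 further: 0% = compound-free wells with enzyme and 100% = wells lacking proteasome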
Target sequence (Q9Y5K5 whole entry, looked up): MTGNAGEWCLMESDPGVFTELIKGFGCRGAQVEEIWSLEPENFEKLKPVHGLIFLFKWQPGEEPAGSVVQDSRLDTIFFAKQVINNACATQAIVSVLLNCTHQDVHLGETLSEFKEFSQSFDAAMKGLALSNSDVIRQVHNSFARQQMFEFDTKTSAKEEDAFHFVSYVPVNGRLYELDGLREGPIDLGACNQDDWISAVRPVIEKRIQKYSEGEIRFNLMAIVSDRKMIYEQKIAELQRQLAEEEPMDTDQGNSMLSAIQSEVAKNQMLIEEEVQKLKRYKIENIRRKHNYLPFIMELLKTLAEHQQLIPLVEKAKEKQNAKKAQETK
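Assay system: Proteasome-bound UCH37. Buffer or medium: pH 7.4 Tris-HCl (50 mM) with ovalbumin, ATP-MgCl2, DTT. Incubation: 30 min preincubation with enzyme, 25 min cleavage at room temperature. Measured by: fluorescence, ex 355 nm, em 460 nm. Read-out basis: percent inhibition. Control set: wells without proteasome as full block, compound-free enzyme plus substrate as uninhibited.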
MEKK2 WT-MEK5 – raises or lowers MEK5 binding to wildtype human MEKK2 PB1 domain | Q9Y2U5 | bead flow cytometry, Alexa488-MEK5 binding to MEKK2 WT; actives lie on both sides | binding response (% of control), % at 10 µM | actives 1.1% (n = 290,000); in the data active means binding response below about 67% or above about 130%
MEKK2mut PB1 HTS – signal of MEK5 binding to mutant human MEKK2 PB1 domain; percent response, % at 10 µM; AID 1530; actives 0.35% (n = 290,000); bead flow cytometry, Alexa488-MEK5 binding to MEKK2 mutant; in the data active means percent response above about 24%, passing the limit was not always enough
MEKK2wt confirm – raises or lowers MEK5 binding to wildtype human MEKK2, retest; shares compounds with MEKK3 PB1 HTS; bead flow cytometry, Alexa488-MEK5 binding to MEKK2 WT; actives lie on both sides; binding response (% of control), % at 10 µM; actives 2.4% (n = 5,900); AID 1892; in the data active means binding response below about 16% or above about 210%; inactive means in between
MEKK2mut-MEK5 – signal of MEK5 binding to mutant human MEKK2, retest. percent response, % at 10 µM. shares compounds with MEKK3 PB1 HTS. actives 2% (n = 5,900). bead flow cytometry, Alexa488-MEK5 binding to MEKK2 mutant. AID 1893; in the data active means percent response mostly above about 71%, no sharp cut-off; inactive means mostly below about 38%;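 further: higher means compound restores mutant binding toward wildtype level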
MEKK3 confirm – MEKK3-MEK5 PB1 inhibition, single concentration confirmation | shares compounds with MEKK3 PB1 HTS | bead flow cytometry, Alexa488-MEK5 binding to MEKK3; stronger effect = lower value | binding response (% of control), % at 10 µM | actives 1.8% (n = 5,900) | AID 1894;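 active means binding response below 72% of control, or above a set upper limit, though filed actives all read lower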;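 further: 100% = DMSO only wells and 0% = binding blocked by excess unlabeled MEK5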
Starred values were filed as active, the others as inactive; i = inactive; · = no result shown; [ ] = remark or other dose.

SMILES	MEKK3 PB1 HTS	Rce1 inhib	T cell modulator	UCH37 inh	MEKK2 WT-MEK5	MEKK2mut PB1 HTS	MEKK2wt confirm	MEKK2mut-MEK5	MEKK3 confirm
Cc1cccc(C=NNC(=O)c2cc(C)nc3ccccc23)n1	·	·	·	-1	·	·	·	·	·
O=C(NN=Cc1ccc(OC(=O)c2cccs2)cc1)c1ccccn1	·	·	·	-12	·	·	·	·	·
Cc1ccc(-n2nc(C)c3c(C)c(CCC(=O)Nc4ccc(CN5CCCC5)cc4)c(C)nc32)cc1	108	i	335	·	191*	34	177	30	106
O=C(CNC(=O)c1cccs1)NN=Cc1c[nH]c2ccccc12	·	·	·	7	·	·	·	·	·
CCN1CCN(Cc2ccc(NC(=O)c3cc(NC(=O)c4cnn(-c5ccccc5)c4N)cc(OC)c3)cc2C(F)(F)F)CC1	107	i	849	1	151*	53*	214*	48	100
O=C(CSc1ccc(-c2ccccc2)nn1)N1CCN(c2ccccc2)CC1	99	i	804	-1	99	9	·	·	·
CCCC(=O)NC(=S)NNC(=O)c1ccc([N+](=O)[O-])cc1	133*	i	189	6	100	4	95	3	99
O=C(NN=Cc1ccc(O)c(Br)c1)c1cc2c(ccc3ccccc32)o1	·	·	·	-83	·	·	·	·	·
COc1ccc(OCC(=O)NN=C2CCCCc3ccccc32)cc1	·	·	·	0	·	·	·	·	·
CCc1ccc2c(CN3CCN(S(=O)(=O)c4ccccc4F)CC3)cc(=O)oc2c1	·	·	481	3	·	·	·	·	·
CC(C)(C)c1ccc(NC(=O)c2c(F)cccc2Cl)cc1	47*[inhibitor]	i	401	7	34*[inhibitor]	-61	105	5	105
O[C@@H](c1cc(C(F)(F)F)nc2c(C(F)(F)F)cccc12)[C@H]1CCCCN1	·	i	562	5	·	·	·	·	·
CCN(C(=O)COC(=O)c1cc(=O)[nH]c2ccccc12)C1CCS(=O)(=O)C1 (stereo not drawn)	37*[inhibitor]	i	166	-30	37*[inhibitor]	-14	98	3	101
COc1nc(NCCC2=CCCCC2)nc(OC)n1	124*	i	297	5	107	4	107	4	106
CCS(=O)(=O)c1nc(S(=O)(=O)c2ccc(Cl)cc2)c(N2CCN(CCO)CC2)s1	107	i	282	3	105	4	·	·	·
CC(C)CCNC(=S)Nc1ccc([N+](=O)[O-])cc1	129*	i	223	5	106	0	104	-7	101
CCCCN(C)CC(O)Cn1cc(/C=C/C(=O)c2ccc(C)cc2)c2ccccc21 (stereo not drawn)	107	i	280	·	186*	54*	189	55	107
COc1ccc(/C=C/C(=O)c2ccc(O)cc2)cc1CN1CCOCC1	107	i	788	0	110	2	·	·	·
N#C/C(=C\c1cc2ccccc2nc1N1CCOCC1)C(=O)Nc1ccc(N2CCOCC2)cc1	146*	i	157	0	106	3	98	1	102
Cc1nnc(SCC(N)=O)n1CCc1ccccc1	136*	i	114	3	110	2	97	-2	100
O=c1[nH]c2ccc(Cl)cc2c(=O)n1Cc1ccco1	104	i	360	0	103	7	·	·	·
O=C(CSc1nc(C2CCCCC2)nc2ccccc12)NCc1ccco1	2.0*[inhibitor]	i	i	5	-1.0*[inhibitor]	-28	109	7	110
CCOC(=O)NN=Cc1cn(CCCOc2ccccc2)c2ccccc12	·	·	·	0	·	·	·	·	·
CC(C)C(NC(=O)C12CC3CC(CC(C3)C1)C2)C(=O)NN=CC1=C(N2CCOCC2)/C(=C\c2cccc([N+](=O)[O-])c2)CC1 (stereo not drawn)	·	·	·	6	·	·	·	·	·
Cc1ccc(OCC(=O)NN=Cc2cn[nH]c2-c2ccc(Cl)c(Cl)c2)cc1	·	·	·	-1	·	·	·	·	·
SMILES	MEKK3 PB1 HTS	Rce1 inhib	T cell modulator	UCH37 inh	MEKK2 WT-MEK5	MEKK2mut PB1 HTS	MEKK2wt confirm	MEKK2mut-MEK5	MEKK3 confirm
CCOC(=O)/C(C#N)=C/c1ccc(OCC(=O)Nc2ccc(OC)cc2)c(OC)c1	124*	i	364	-4	119	4	100	0	99
CCN(CC)c1ccc2cc(-c3nc4ccccc4[nH]3)c(=O)oc2c1	95	i	642	2	69	5	·	·	·
Cc1ccc(C(C)C)c(OCC(=O)NN=C2CC(=O)CC(C)(C)C2)c1	·	·	·	4	·	·	·	·	·
Cc1ccc(-c2nn(-c3ccccc3)cc2CSC(=N)N)cc1	113	i	321	·	205*	52*	141	13	82
O=[N+]([O-])c1ccc(NN=Cc2cn(-c3ccccc3)nc2-c2ccccc2)cc1	·	·	·	5	·	·	·	·	·
C[N+](C)(C)c1ccc(C=NNc2nc(Cl)c(C#N)c(Cl)c2Cl)cc1	·	·	·	11	·	·	·	·	·
c1ccc(COc2ccc(OCCCNC3CCCC3)cc2)cc1	108	i	124	3	140*	10	127	17	101
COc1ccccc1C=NOC(=O)c1ccc(F)cc1	·	·	·	2	·	·	·	·	·

Assay outcomes (PubChem BioAssay)
